Experiment [1] concerns the target T1, Cathepsin D (Bos taurus, UniProt P80209).
T1 sequence (P80209 whole entry): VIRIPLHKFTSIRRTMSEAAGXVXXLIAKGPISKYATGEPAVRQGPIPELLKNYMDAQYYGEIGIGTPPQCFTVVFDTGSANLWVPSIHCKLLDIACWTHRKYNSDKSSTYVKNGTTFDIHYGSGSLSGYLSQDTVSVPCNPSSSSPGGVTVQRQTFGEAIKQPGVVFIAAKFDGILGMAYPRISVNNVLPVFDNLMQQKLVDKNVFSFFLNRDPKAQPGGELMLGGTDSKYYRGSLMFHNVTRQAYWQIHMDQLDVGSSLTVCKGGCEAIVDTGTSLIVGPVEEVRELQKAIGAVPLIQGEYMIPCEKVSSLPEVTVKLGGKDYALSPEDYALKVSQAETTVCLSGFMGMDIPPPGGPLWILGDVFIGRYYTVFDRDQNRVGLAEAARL
The experiment can be described thus: Inhibitory concentration on Bovine Cathepsin D. The procedure, abridged:
(§1)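 Bovine cathepsin D hydrolysing twice-crystallised bovine hemoglobin at pH 3.2 and 37 °C, run in duplicate. Net absorbance at 280 nm was read in acid-precipitated supernatants and compared with uninhibited controls. IC50 came from nonlinear regression over six inhibitor concentrations.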

Experiment [2] relates to Monkey. Briefly: Maximum fall in mean arterial blood pressure expressed in mmHg following a 30 mg/kg dose in monkeys. The class given is functional, Cercopithecidae. The procedure, abridged:
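Conscious monkeys were dosed orally by gavage at 30 mg/kg in water/dimethylacetamide/Tween 80 (62.5:7.5:30), 2 mL/kg. Two models were used: high-renin normotensive (sodium restriction plus furosemide) or renal hypertensive (renal artery clipping). Mean arterial pressure was followed for 3 h, and the maximum fall in mmHg was recorded. N is given per compound.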

For experiment [3], the target named is T1, Cathepsin D. Briefly: Inhibition of Bovine Cathepsin D. Put shortly: as §1
Experiment [4] has as its target T2, Renin (Homo sapiens, UniProt P00797).
T2 sequence (P00797 whole entry): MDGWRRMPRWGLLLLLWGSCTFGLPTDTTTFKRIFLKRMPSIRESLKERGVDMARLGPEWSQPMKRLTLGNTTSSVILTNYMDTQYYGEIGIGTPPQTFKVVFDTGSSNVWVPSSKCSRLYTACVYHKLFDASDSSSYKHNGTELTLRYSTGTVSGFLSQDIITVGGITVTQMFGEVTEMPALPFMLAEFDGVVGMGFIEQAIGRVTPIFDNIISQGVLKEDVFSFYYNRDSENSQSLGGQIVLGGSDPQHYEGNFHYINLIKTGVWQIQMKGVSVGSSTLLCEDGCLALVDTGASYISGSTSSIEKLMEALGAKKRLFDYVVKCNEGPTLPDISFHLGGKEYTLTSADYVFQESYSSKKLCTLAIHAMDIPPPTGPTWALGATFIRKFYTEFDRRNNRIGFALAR
The experiment can be described thus: Inhibitory concentration against human renin.

Experiment [5] deals with Renin (Macaca fascicularis). Briefly: Inhibition of monkey plasma renin.
For experiment [6], the target named is Chymotrypsinogen A (Bos taurus) (UniProt P00766). The experiment can be described thus: % degradation to Chymotrypsinogen proteolysis at 30 mins. The procedure, abridged:
(§2)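 Bovine chymotrypsin in buffered solution at pH 6.9, following a previously established method. Test compound was incubated with the enzyme, and the percent of compound degraded was read at 15 or 30 min.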

Experiment [7] shares this target. The experiment can be described thus: % degradation to Chymotrypsinogen proteolysis at 15 mins. Put shortly: as §2
Experiment [8] concerns Monkey. The experiment can be described thus: Maximum fall in mean arterial blood pressure expressed in mmHg following a 3 mg/kg intravenous dose in monkeys.

The record followed here is ChEMBL document CHEMBL1125270, “Renin inhibitors containing esters at the P2-position. Oral activity in a derivative of methyl aminomalonate” (J Med Chem, 1991).

Each structure is given as a SMILES string.

As usually defined, the IC50 is the concentration that inhibits the measured activity by half.

`CSC[C@H](NC(=O)[C@H](Cc1ccccc1)NC(=O)N1CCOCC1)C(=O)N[C@@H](CC1CCCCC1)[C@@H](O)C(=O)OC(C)C`: it took 0.024 µM to reach half-maximal inhibition in experiment [1] (IC50). In experiment [2], this compound returned a Blood pressure of 9 mmHg.

Compound `COC(=O)C(NC(=O)[C@H](Cc1ccccc1)NS(=O)(=O)N1CCOCC1)C(=O)N[C@@H](CC1CCCCC1)C(=O)C(F)(F)C(=O)NCCN1CCOCC1` (stereo partly drawn) registered a half-inhibitory concentration (IC50) in experiment [1] of 0.515 µM. In experiment [2], this compound had a Blood pressure of 16 mmHg.

Compound `COC(=O)C(NC(=O)[C@H](Cc1ccccc1)NS(=O)(=O)N1CCOCC1)C(=O)N[C@@H](CC1CCCCC1)[C@@H](O)[C@H](O)CC(C)C` (stereo in doubt; 4A) had a Blood pressure in experiment [2] (30 mg/kg) of 18 mmHg. In addition, the concentration for half-maximal inhibition (IC50) in experiment [3] stood at 0.046 µM.

The compound `COc1ccc(C[C@H](NC(=O)CC(C)(C)N)C(=O)N[C@@H](Cc2c[nH]cn2)C(=O)N[C@@H](CC2CCCCC2)[C@@H](O)[C@@H](O)CC(C)C)cc1` came in with a Blood pressure in experiment [2] of 8 mmHg. The same compound registered a half-maximal inhibitory concentration (IC50) in experiment [3] of over 1 µM.

In the case of `COC(=O)C(NC(=O)[C@H](Cc1ccccc1)NS(=O)(=O)N1CCOCC1)C(=O)N[C@@H](CC1CCCCC1)[C@@H](O)[C@H](O)CC(C)C` (stereo in doubt; 4) [listing 1 of 2 here], the Blood pressure in experiment [2] (30 mg/kg) is 22 mmHg. This compound displayed a concentration for half-maximal inhibition (IC50) in experiment [3] of 0.036 µM.

Regarding `COC(=O)C(NC(=O)[C@H](Cc1ccccc1)NS(=O)(=O)N1CCOCC1)C(=O)N[C@@H](CC(C)C)[C@@H](O)CC(=O)NCCN1CCOCC1` (stereo partly drawn), the half-inhibitory concentration (IC50) in experiment [1] was over 1 µM; in experiment [4], 0.13 µM.

`COC(=O)CCC(NC(=O)[C@H](Cc1ccccc1)NS(=O)(=O)N1CCOCC1)C(=O)N[C@@H](CC1CCCCC1)[C@@H](O)[C@H](O)CC(C)C` (stereo partly drawn): the IC50 was found to be 0.0014 µM in experiment [5] and 0.03 µM in experiment [3]. This compound returned a Blood pressure in experiment [2] of 12 mmHg.

With `COC(=O)CC(NC(=O)[C@H](Cc1ccccc1)NS(=O)(=O)N1CCOCC1)C(=O)N[C@@H](CC1CCCCC1)[C@@H](O)[C@H](O)CC(C)C` (stereo partly drawn), the half-inhibitory concentration (IC50) in experiment [5] was found to be 0.00018 µM; in experiment [3], 0.027 µM. The same compound registered a Blood pressure in experiment [2] of 3 mmHg.

For the compound `CC(C)C[C@@H](O)[C@H](O)[C@H](CC1CCCCC1)NC(=O)C(NC(=O)[C@H](Cc1ccccc1)NS(=O)(=O)N1CCOCC1)C(=O)O` (stereo partly drawn), the values for the 50% inhibitory concentration (IC50) in experiment [5] and in experiment [3] were 0.027 µM and 0.31 µM, respectively.

Compound `CCCCNC(=O)[C@@H](C[C@H](O)[C@H](CC1CCCCC1)NC(=O)[C@H](Cc1c[nH]cn1)NC(=O)[C@H](Cc1ccccc1)CS(=O)(=O)C(C)(C)C)C(C)C` came in with a half-maximal inhibitory concentration (IC50) in experiment [1] of 1.3 µM. The Blood pressure in experiment [2] stood at 16 mmHg.

`CC(C)C[C@@H](O)[C@H](O)[C@H](CC1CCCCC1)NC(=O)C(NC(=O)[C@H](Cc1ccccc1)NS(=O)(=O)N1CCOCC1)C(=O)OC(C)C` (stereo partly drawn): the values for the IC50 in experiment [5] and in experiment [3] were 0.00068 µM and 0.043 µM, respectively. This compound gave a Blood pressure in experiment [2] of 16 mmHg. The compound further had a Degradation in experiment [6] of 70%.

For the compound `COC(=O)C(NC(=O)[C@H](Cc1ccccc1)NS(=O)(=O)N1CCOCC1)C(=O)N[C@@H](CC1CCCCC1)[C@@H](O)[C@H](O)CC(C)C` (stereo in doubt; 4B), the Blood pressure in experiment [2] (30 mg/kg) was determined as 14 mmHg. This compound returned an IC50 in experiment [3] of 0.077 µM.

As to `COC(=O)C(NC(=O)[C@H](Cc1ccccc1)NS(=O)(=O)N1CCOCC1)C(=O)N[C@@H](CC1CCCCC1)[C@@H](O)[C@H](O)CC(C)C` (stereo in doubt; 4) [listing 2 of 2 here], the Degradation in experiment [7] is 89%; in experiment [6] it was 100%.

As to `COC(=O)C(NC(=O)[C@H](Cc1ccccc1)NS(=O)(=O)N1CCOCC1)C(=O)N[C@@H](CC1CCCCC1)[C@@H](O)CC(=O)NCCN1CCOCC1` (stereo partly drawn), in experiment [8], the Blood pressure is 16 mmHg. The compound further displayed a half-maximal inhibitory concentration (IC50) in experiment [1] of over 1 µM.

Consider `CCCCCCOC(=O)C(NC(=O)[C@H](Cc1ccccc1)NS(=O)(=O)N1CCOCC1)C(=O)N[C@@H](CC1CCCCC1)[C@@H](O)[C@H](O)CC(C)C` (stereo partly drawn), for which the half-maximal inhibitory concentration (IC50) in experiment [5] turned out to be 0.015 µM; in experiment [3], 0.1 µM. Besides, the Degradation in experiment [6] was 15%.

Regarding `C=CCOC(=O)C(NC(=O)[C@H](Cc1ccccc1)NS(=O)(=O)N1CCOCC1)C(=O)N[C@@H](CC1CCCCC1)[C@@H](O)[C@H](O)CC(C)C` (stereo partly drawn), the IC50 in experiment [5] was 0.00095 µM; in experiment [3], over 0.1 µM. Further, in experiment [6], the Degradation worked out at 65%.
